Calls of active or inactive are those of the source. No cut-off for these calls is given here.
Experiments:
MDA-MB-231 [1] = assay: Antitumor activity against human MDA-MB-231 cells implanted in mouse dosed qd for 4 days by formazan dye-based hollow fiber assay; type: functional, organism-based
Method in brief: (§1)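 Cells grown inside polyvinylidene fluoride hollow fibers; each line implanted into both intraperitoneal and subcutaneous compartments in mice. Compound given ip at two doses on a QD x 4 schedule. Fibers then recovered and viable cell mass measured by formazan dye conversion. Scored 2 per dose giving ≥50% reduction in viable cell mass (%T/C 50).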

UACC-62 = assay: Cytotoxicity against human UACC62 cells after 48 hrs by SRB assay; type: functional; conditions: UACC-62, 48 h
Method in brief: (§2)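 NCI 60-cell-line five-dose screen. Cells were grown in 1640 medium with 5% fetal calf serum and 2 mM L-glutamine, with inoculum density set by cell line, and pre-incubated 24 h. Compound in DMSO was added at 10^-4 to 10^-8 M (10-fold steps) with 48 h continuous exposure. Growth was read by SRB protein assay, and GI50, TGI and LC50 were derived from dose-response.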

MCF7 = assay: Cytotoxicity against human MCF7 cells assessed as cell growth at 10 uM after 48 hrs by SRB assay; type: functional; conditions: MCF7, 48 h, read-out: Activity
Method in brief: (§3)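 NCI primary single-dose screen at 10^-5 M against the full panel of about 60 human tumor cell lines. Cells were in RPMI-1640 with 5% fetal calf serum and 2 mM L-glutamine and preincubated 24 h. Compound was given in DMSO with 48 h exposure. Growth was estimated by sulforhodamine B protein assay.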

RXF 393 = assay: Cytotoxicity against human RXF393 cells after 48 hrs by SRB assay; type: functional; conditions: RXF 393, 48 h
Method in brief: (§4)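 NCI five-dose screen on the ~60-line human tumor panel. Cells grown in RPMI-1640 with 5% fetal calf serum and 2 mM L-glutamine, seeded at line-dependent density and preincubated 24 h. Compound added from DMSO at 10-fold dilutions from 10^-4 to 10^-8 M, continuous exposure 48 h. Growth read by sulforhodamine B protein stain. GI50, TGI and LC50 derived per line.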

OVCAR-4 = assay: Cytotoxicity against human OVCAR4 cells after 48 hrs by SRB assay; type: functional; conditions: OVCAR-4, 48 h; method in brief: as §4
Hs-578T [2] = assay: Cytotoxicity against human Hs578T cells assessed as cell growth at 10 uM after 48 hrs by SRB assay; type: functional; conditions: read-out: Activity
Method in brief: (§5)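 NCI primary single-dose screen at 10^-5 M against the ~60 human tumour cell line panel. Cells grown in RPMI-1640 with 5% fetal calf serum and 2 mM L-glutamine and pre-incubated 24 h before compound addition. Compound added from DMSO solution with 48 h exposure. Growth read by sulforhodamine B protein staining.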

MDA-MB-231 [3] = assay: Cytotoxicity against human MDA-MB-231 cells assessed as cell growth at 10 uM after 48 hrs by SRB assay; type: functional; conditions: MDA-MB-231, 48 h, read-out: Activity; method in brief: as §3
SR = assay: Cytotoxicity against human SR cells assessed as cell growth at 10 uM after 48 hrs by SRB assay; type: functional; conditions: read-out: Activity
Method in brief: (§6)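 NCI primary one-dose screen at 10^-5 M against the full panel of about 60 human tumour cell lines, run to the NCI Drug Evaluation Branch protocol.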

K562 = assay: Cytotoxicity against human K562 cells assessed as cell growth at 10 uM after 48 hrs by SRB assay; type: functional; conditions: K562, 48 h, read-out: Activity; method in brief: as §5
OVCAR-5 [4] = assay: Cytotoxicity against human OVCAR5 cells after 48 hrs by SRB assay; type: functional; conditions: OVCAR-5, 48 h; method in brief: as §4
SW-620 = assay: Antitumor activity against human SW620 cells implanted in mouse dosed qd for 4 days by formazan dye-based hollow fiber assay; type: functional, organism-based; method in brief: as §1
SN12C = assay: Cytotoxicity against human SN12C cells after 48 hrs by SRB assay; type: functional; method in brief: as §2
SNB-75 = assay: Cytotoxicity against human SNB75 cells after 48 hrs by SRB assay; type: functional; conditions: SNB-75, 48 h; method in brief: as §2
SNB-19 = assay: Cytotoxicity against human SNB19 cells assessed as cell growth at 10 uM after 48 hrs by SRB assay; type: functional; conditions: SNB-19, 48 h, read-out: Activity; method in brief: as §6
HCC 2998 = assay: Cytotoxicity against human HCC2998 cells assessed as cell growth at 10 uM after 48 hrs by SRB assay; type: functional; conditions: HCC 2998, 48 h, read-out: Activity; method in brief: as §5
OVCAR-5 [5] = assay: Antitumor activity against human OVCAR5 cells implanted in mouse dosed qd for 4 days by formazan dye-based hollow fiber assay; type: functional, organism-based; method in brief: as §1
NCI-H23 = assay: Cytotoxicity against human NCI-H23 cells after 48 hrs by SRB assay; type: functional; conditions: NCI-H23, 48 h; method in brief: as §4
SF-539 = assay: Cytotoxicity against human SF539 cells assessed as cell growth at 10 uM after 48 hrs by SRB assay; type: functional; conditions: SF-539, 48 h, read-out: Activity; method in brief: as §3
TK-10 = assay: Cytotoxicity against human TK10 cells after 48 hrs by SRB assay; type: functional; conditions: TK-10, 48 h; method in brief: as §2
CAKI-1 = assay: Cytotoxicity against human Caki1 cells after 48 hrs by SRB assay; type: functional; conditions: CAKI-1, 48 h
Method in brief: (§7)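 NCI ~60-line panel in RPMI-1640 with 5% fetal calf serum and 2 mM L-glutamine, pre-incubated 24 h. Compound in DMSO tested at five 10-fold concentrations (10^-4 to 10^-8 M) with 48 h continuous exposure. Growth measured by sulforhodamine B protein assay. GI50 (50% net growth inhibition), TGI (total inhibition) and LC50 (50% net cell death) derived from dose-response.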

Hs-578T [6] = assay: Cytotoxicity against human Hs578T cells after 48 hrs by SRB assay; type: functional; method in brief: as §7
IGROV-1 = assay: Cytotoxicity against human IGROV1 cells after 48 hrs by SRB assay; type: functional; conditions: IGROV-1, 48 h; method in brief: as §7
MDA-MB-435 = assay: Antitumor activity against human MDA-MB-435 cells implanted in mouse dosed qd for 4 days by formazan dye-based hollow fiber assay; type: functional, organism-based; method in brief: as §1
HOP-92 = assay: Cytotoxicity against human HOP92 cells assessed as cell growth at 10 uM after 48 hrs by SRB assay; type: functional; conditions: HOP-92, 48 h, read-out: Activity; method in brief: as §5

For `CCc1ccc(-c2ccc(=O)n(-c3ccc(S(N)(=O)=O)cc3)n2)cc1`, the Activity (MDA-MB-231 [1]) was “inactive”, the LC50 (UACC-62) was over 100 µM and the GI50 (UACC-62; read-out: GI50) was 0.724 µM. For the same compound, the GI50 (UACC-62; read-out: pGI50 (converted)) was 0.724 µM, the TGI (UACC-62; read-out: pTGI) was over 100 µM and the growth at 10 µM (MCF7) was 30.1%. The LC50 (RXF 393) was over 100 µM, the GI50 (RXF 393; read-out: GI50) was 3.51 µM and the GI50 (RXF 393; read-out: pGI50 (converted)) was 3.55 µM. For the same compound, the TGI (RXF 393; read-out: pTGI (converted)) was 28.2 µM, the LC50 (OVCAR-4) was over 100 µM and the GI50 (OVCAR-4; read-out: GI50) was over 100 µM. The GI50 (OVCAR-4; read-out: pGI50 (converted)) was over 100 µM, the TGI (OVCAR-4; read-out: pTGI) was over 100 µM and the growth at 10 µM (Hs-578T [2]) was 28.6%. It also gave a growth at 10 µM (MDA-MB-231 [3]) of 66.8%, a growth at 10 µM (SR) of -11.9% and a growth at 10 µM (K562) of 11%. The LC50 (OVCAR-5 [4]) was over 100 µM, the GI50 (OVCAR-5 [4]; read-out: GI50) was 41.4 µM and the GI50 (OVCAR-5 [4]; read-out: pGI50 (converted)) was 41.7 µM. For the same compound, the TGI (OVCAR-5 [4]; read-out: pTGI) was over 100 µM, the Activity (SW-620) was “inactive” and the LC50 (SN12C) was over 100 µM. For the same compound, the GI50 (SN12C; read-out: GI50) was 5.84 µM, the GI50 (SN12C; read-out: pGI50 (converted)) was 5.89 µM and the TGI (SN12C; read-out: pTGI) was over 100 µM. The LC50 (SNB-75) was over 100 µM, the GI50 (SNB-75; read-out: GI50) was 1.76 µM and the GI50 (SNB-75; read-out: pGI50 (converted)) was 1.74 µM. It also gave a TGI (SNB-75; read-out: pTGI (converted)) of 28.8 µM, a growth at 10 µM (SNB-19) of 57.6% and a growth at 10 µM (HCC 2998) of 53.9%. The Activity (OVCAR-5 [5]) was “inactive”, the LC50 (NCI-H23) was over 100 µM and the GI50 (NCI-H23; read-out: GI50) was 16.9 µM. The GI50 (NCI-H23; read-out: pGI50 (converted)) was 17 µM, the TGI (NCI-H23; read-out: pTGI) was over 100 µM and the growth at 10 µM (SF-539) was 43.6%. The LC50 (TK-10) was 77.6 µM, the GI50 (TK-10; read-out: GI50) was 10.8 µM and the GI50 (TK-10; read-out: pGI50 (converted)) was 11 µM. For the same compound, the TGI (TK-10; read-out: pTGI (converted)) was 28.8 µM, the LC50 (concentration causing 50% net cell death) (CAKI-1) was over 100 µM and the GI50 (CAKI-1; read-out: GI50) was 2.73 µM. It also gave a GI50 (CAKI-1; read-out: pGI50 (converted)) of 2.75 µM, a TGI (CAKI-1; read-out: pTGI) of over 100 µM and an LC50 (50% net cell kill) (Hs-578T [6]) of over 100 µM. The GI50 (Hs-578T [6]; read-out: GI50) was 1.03 µM, the GI50 (Hs-578T [6]; read-out: pGI50 (converted)) was 1.02 µM and the TGI (Hs-578T [6]; read-out: pTGI (converted)) was 17 µM. For the same compound, the LC50 (IGROV-1) was over 100 µM, the GI50 (IGROV-1; read-out: GI50) was 3.81 µM and the GI50 (IGROV-1; read-out: pGI50 (converted)) was 3.8 µM. The TGI (IGROV-1; read-out: pTGI) was over 100 µM, the Activity (MDA-MB-435) was “inactive” and the growth at 10 µM (HOP-92) was 65.8%.

— ChEMBL document CHEMBL1944532, “Synthesis and evaluation of anticancer activity of some novel 6-aryl-2-(p-sulfamylphenyl)-pyridazin-3(2H)-ones” (Eur J Med Chem, 2012)
